Compound activity as filed in PubChem.
TRPC4 potent: allosterically enhances the mouse TRPC4 cation channel; 0.42% of 310,000 active; Q9QUQ5; B-score at 10 µM; HEK293 TRPC4beta/mu-opioid, DAMGO EC20, Fluo-4 Ca2+ flux; active compounds read high;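 active = B-score of calcium response area above 5 SD of library B-scores, with initial fluorescence ratio within 5 SD of library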;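 note: B-score of integrated fluorescence ratio over time as area under calcium response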
Target sequence (Q9QUQ5 whole entry, looked up): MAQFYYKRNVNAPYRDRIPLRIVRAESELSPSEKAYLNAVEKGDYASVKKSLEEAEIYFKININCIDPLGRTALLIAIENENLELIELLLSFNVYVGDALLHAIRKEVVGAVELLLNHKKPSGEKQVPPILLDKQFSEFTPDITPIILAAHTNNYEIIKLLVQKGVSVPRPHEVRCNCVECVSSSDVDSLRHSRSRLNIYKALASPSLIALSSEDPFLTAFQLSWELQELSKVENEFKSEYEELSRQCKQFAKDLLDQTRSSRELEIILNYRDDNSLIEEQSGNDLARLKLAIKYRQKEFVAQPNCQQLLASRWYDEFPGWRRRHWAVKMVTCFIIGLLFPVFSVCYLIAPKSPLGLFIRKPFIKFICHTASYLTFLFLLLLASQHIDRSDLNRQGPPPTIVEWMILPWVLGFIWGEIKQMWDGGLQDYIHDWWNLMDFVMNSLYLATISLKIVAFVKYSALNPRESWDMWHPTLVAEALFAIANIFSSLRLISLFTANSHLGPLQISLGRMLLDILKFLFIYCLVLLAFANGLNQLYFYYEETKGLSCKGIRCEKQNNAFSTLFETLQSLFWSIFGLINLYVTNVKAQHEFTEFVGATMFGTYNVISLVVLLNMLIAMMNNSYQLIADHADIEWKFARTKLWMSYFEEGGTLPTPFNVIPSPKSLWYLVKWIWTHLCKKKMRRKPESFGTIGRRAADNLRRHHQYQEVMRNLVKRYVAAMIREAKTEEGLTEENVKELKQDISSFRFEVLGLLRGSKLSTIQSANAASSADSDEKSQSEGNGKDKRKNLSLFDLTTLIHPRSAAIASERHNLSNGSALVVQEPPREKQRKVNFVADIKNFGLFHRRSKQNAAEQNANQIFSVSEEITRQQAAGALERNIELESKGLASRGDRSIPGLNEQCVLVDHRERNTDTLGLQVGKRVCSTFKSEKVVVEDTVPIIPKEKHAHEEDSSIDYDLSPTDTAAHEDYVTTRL
TRPC4 inh: TRPC4 (mouse) channel inhibition; Q9QUQ5; HEK293 TRPC4beta/mu-opioid, DAMGO-evoked Fluo4 calcium flux; active compounds read low; B-score at 10 µM; 0.39% of 300,000 active; AID 2247;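 active = B-score over 3 SD under the library average, no early fluorescence shift, positive overall ratio signal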
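Assay system: Stable TRPC4beta/mu-opioid receptor HEK293 cells | Reagent: DAMGO in two steps, submaximal then maximal | Compound dosing: Single concentration per test compound | Signal: Fluo4 Ca2+ flux fluorescence | Evaluation: Per-well B score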
TRPC6 inh: inhibitors of mouse TRPC6 channel; Q61143; HEK293-TRPC6, membrane potential dye, ACh-evoked depolarization; active compounds read low; B-score at 10 µM; 1.1% of 310,000 active; AID 2553;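 active = B-score under library mean minus 3 SD, initial fluorescence not abnormally high, positive integrated signal ratio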;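 note: B-score derived from integrated fluorescence ratio over the kinetic read; more negative B-score means stronger inhibition of depolarization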
TRPC6 act: mouse TRPC6 channel activation | Q61143 | HEK293-TRPC6 membrane potential dye fluorescence; active compounds read high | B-score at 10 µM | 0.13% of 310,000 active;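 active = B-score of the integrated fluorescence ratio above library mean plus 3 SD, and starting fluorescence ratio within library mean plus 5 SD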;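 note: higher score means more depolarization so channel activation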
Kir21 inh: inhibitors of mouse Kir2.1 inward-rectifier potassium channel; P35561; HEK293-Kir2.1, FluxOR thallium flux fluorescence; active compounds read low; B-score at 10 µM; 0.85% of 310,000 active; AID 1672;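 active = fluorescence ratio B-score at or below minus 3 SD of library scores, with starting-brightness B-score within 2 SD, cut at about -4.2 in these data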;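 note: channel flux triggered by added potassium and thallium sulfate stimulus; B-score of peak minus minimum fluorescence over baseline after thallium stimulus; more negative B-score means stronger Kir2.1 block with less thallium influx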
TRPC4 agonist: TRPC4 (mouse) channel activation. Q9QUQ5. HEK293 TRPC4beta/mu-opioid, Fluo4 calcium fluorescence; active compounds read high. B-score at 10 µM. 0.49% of 310,000 active. AID 2237;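 active = B-score above 5 SD of library B-scores, and initial fluorescence ratio not above library mean plus 5 SD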;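 note: positive B-score marks a calcium rise read as TRPC4 activation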
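Material: TRPC4beta and mu-opioid receptor HEK293 stable cells | Incubation: 45 min room-temperature Fluo4 loading, 110 s read | Detection: Kinetic Fluo4 calcium fluorescence | Measure: Integrated baseline-normalised fluorescence ratio, converted to per-well B score | Benchmarks: Low control buffer alone, high control maximal DAMGO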
TRPC4 sel inh 2: mouse TRPC4 off-target activity of TRPC6 inhibitors, second screen | AID 2776 | HEK293 TRPC4/MOR, membrane potential dye fluorescence; channel activated by saturating DAMGO dose | 42% of 920 active | inhibition, % at 10 µM | shares compounds with TRPC6 inh;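 active = compounds whose fluorescence signal differed from control wells by over 3 SD, either direction, in both duplicate plates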
TRPC4 spec: selectivity of TRPC6 inhibitors: effect on mouse TRPC4; 61% of 920 active; shares compounds with TRPC6 inh; HEK293 TRPC4/mu-opioid, membrane potential fluorescence; activity change, negative = inhibition, % at 10 µM;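 active = rise or fall in signal beyond 3 SD of buffer-only wells in both replicate plates, either sign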;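 note: integrated kinetic ratio of fluorescence range over baseline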
HEK293 MPD ctr 2-1: parental HEK293 nonspecific activity of TRPC6 inhibitors, second screen; shares compounds with TRPC6 inh; parental HEK293 membrane potential dye fluorescence; maximal acetylcholine challenge after compound addition; signal change vs control, % at 10 µM; 31% of 920 active;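 active = membrane potential signal moving either way by over 3 SD of the maximum-effect control, in both duplicate plates, meaning non-specific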
HEK293 MPD ctr-1: checks TRPC6 inhibitor effects in parental HEK293 cells | shares compounds with TRPC6 inh | parental HEK293 membrane potential dye fluorescence | membrane potential signal change, % at 10 µM | 60% of 920 active;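 active = membrane potential signal shifting up or down by more than 3 SD of buffer-only wells, on both duplicate plates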
HEK293 MPD ctr-2: counter-screen for TRPC6 modulators: effect in parental HEK293 cells; shares compounds with TRPC6 inh; membrane potential dye fluorescence; membrane potential signal change, % at 10 µM; 51% of 2,400 active; AID 488924;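 active = membrane potential signal moves up or down beyond 5 SD from buffer-only wells, on both duplicate plates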
HEK293 MPD ctr 2-2: second counter-screen for TRPC6 modulators: effect in parental HEK293 cells | shares compounds with TRPC6 inh | membrane potential dye fluorescence; after compound, maximal acetylcholine stimulation | 14% of 2,400 active | inhibition, % at 10 µM;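 active = membrane potential signal drops by more than 5 SD from the mean control signal, in both duplicate plates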;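 note: plate controls were acetylcholine ECmax control wells for no effect and buffer only wells for full effect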
TRPC4 ctr mod: selectivity of TRPC6 modulators against mouse TRPC4. percent change from control (negative = decrease, positive = increase), % at 10 µM. shares compounds with TRPC6 inh. 69% of 2,400 active. HEK293 TRPC4/mu-opioid, membrane potential fluorescence;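 active = membrane potential signal moved up or down beyond 5 SD of buffer control wells, in both duplicate plates, actives on both sides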;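 note: plate controls were assay buffer wells for no effect and DAMGO maximal-effect wells for full effect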
TRPC4 ctr inh 2: mouse TRPC4 off-target activity of TRPC6 modulators, second screen. inhibition, % at 10 µM. HEK293 TRPC4/mu-opioid, membrane potential dye fluorescence; stimulated with maximal-effect DAMGO. shares compounds with TRPC6 inh. 55% of 2,400 active;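 active = drop in membrane potential signal beyond 5 SD of the control wells in both duplicate plates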;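 note: TRPC4 counter screen for TRPC6 hits run under conditions tuned for TRPC6 not TRPC4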
TRPC6 inh conf: confirmation of mouse TRPC6 inhibitors | shares compounds with TRPC6 inh | HEK293-TRPC6, membrane potential dye, ACh-evoked depolarization | inhibition, % at 10 µM | 43% of 3,300 active | AID 488960;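 active = fluorescence ratio falls more than 5 SD below the full-stimulation control mean, in both duplicate runs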;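 note: integrated fluorescence ratio of peak minus minimum over baseline after agonist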
TRPC6 act confirm: confirmation of mouse TRPC6 activators. shares compounds with TRPC6 inh. HEK293-TRPC6 membrane potential dye fluorescence, FDSS. activation, % at 10 µM. 11% of 2,800 active. AID 488961;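 active = ratio signal rise beyond 5 SD above unstimulated control wells' mean, seen in both duplicate runs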;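 note: plate controls were buffer EC0 wells for no effect and acetylcholine ECmax response for full effect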
Active calls of the source: *. Most compounds without a hit are left out; they make up all but 2.9% or so of the library.

Screening N=c1c2c(n(Cc3ccc(F)cc3)c3c1CCC3)CCCC2 returned TRPC4 potent inactive, TRPC4 inh inactive, TRPC6 inh -5.4*, TRPC6 act inactive, Kir21 inh 0.58, TRPC4 agonist inactive, HEK293 MPD ctr-2 -188%*, HEK293 MPD ctr 2-2 inactive, TRPC4 ctr mod -30%*, TRPC4 ctr inh 2 30%*, TRPC6 inh conf inactive and TRPC6 act confirm inactive.
COc1ccccc1CNC(=O)c1cccnc1 was read as TRPC4 potent inactive, TRPC4 inh inactive, TRPC6 inh inactive, TRPC6 act inactive, Kir21 inh 0.86 and TRPC4 agonist inactive.
For Cc1ccc(C(=O)c2cc([N+](=O)[O-])ccc2N2CCOCC2)c(C)c1 the results were TRPC4 potent inactive, TRPC4 inh inactive, TRPC6 inh -5.4*, TRPC6 act inactive, Kir21 inh 2.2, TRPC4 agonist inactive, HEK293 MPD ctr-2 inactive, HEK293 MPD ctr 2-2 inactive, TRPC4 ctr mod inactive, TRPC4 ctr inh 2 inactive, TRPC6 inh conf inactive and TRPC6 act confirm inactive.
Screening CC(C)(C)c1ccccc1NC(=O)CN1C(=O)NC(Cc2ccccc2)C1=O (stereo not drawn) returned TRPC4 potent inactive, TRPC4 inh inactive, TRPC6 inh inactive, TRPC6 act inactive, Kir21 inh 0.54 and TRPC4 agonist inactive.
COc1ccc(C(C)NC(=O)c2ccccc2)cc1 (stereo not drawn) was read as TRPC4 potent inactive, TRPC4 inh inactive, TRPC6 inh inactive, TRPC6 act inactive, Kir21 inh -0.04 and TRPC4 agonist inactive.
`CCOC(=O)c1c(NC(=O)CSc2nnc(C)s2)sc2c1CCN(C)C2` gave TRPC4 potent inactive, TRPC4 inh inactive, TRPC6 inh -5.8*, TRPC6 act inactive, Kir21 inh 0.72, TRPC4 agonist inactive, HEK293 MPD ctr-2 -65%*, HEK293 MPD ctr 2-2 inactive, TRPC4 ctr mod -16%*, TRPC4 ctr inh 2 inactive, TRPC6 inh conf inactive and TRPC6 act confirm inactive.
For Cc1c(O)c(CN2CCCC2)cc2c1oc(=O)c1ccccc12 the results were TRPC4 potent inactive, TRPC4 inh inactive, TRPC6 inh inactive, TRPC6 act inactive, Kir21 inh 0.42 and TRPC4 agonist inactive.
